# Data published in ChEMBL document CHEMBL5653631, “A Potent and Selective ULK1 Inhibitor Suppresses Autophagy and Sensitizes Cancer Cells to Nutrient Stress” (iScience, 2018).
# Experiments:
# [1] = biological target: Serine/threonine-protein kinase Nek4 (Homo sapiens) (UniProt P51957); test: Inhibition of human recombinant NEK4 at 40 nM related to control ULK1
# [2] = biological target: 3-phosphoinositide-dependent protein kinase 1 (Homo sapiens) (UniProt O15530); test: Inhibition of human recombinant PDK1 at 40 nM in presence of ATP by radiometric assay relative to control
# Chain of 3-phosphoinositide-dependent protein kinase 1 (Homo sapiens) (O15530 whole entry, looked up): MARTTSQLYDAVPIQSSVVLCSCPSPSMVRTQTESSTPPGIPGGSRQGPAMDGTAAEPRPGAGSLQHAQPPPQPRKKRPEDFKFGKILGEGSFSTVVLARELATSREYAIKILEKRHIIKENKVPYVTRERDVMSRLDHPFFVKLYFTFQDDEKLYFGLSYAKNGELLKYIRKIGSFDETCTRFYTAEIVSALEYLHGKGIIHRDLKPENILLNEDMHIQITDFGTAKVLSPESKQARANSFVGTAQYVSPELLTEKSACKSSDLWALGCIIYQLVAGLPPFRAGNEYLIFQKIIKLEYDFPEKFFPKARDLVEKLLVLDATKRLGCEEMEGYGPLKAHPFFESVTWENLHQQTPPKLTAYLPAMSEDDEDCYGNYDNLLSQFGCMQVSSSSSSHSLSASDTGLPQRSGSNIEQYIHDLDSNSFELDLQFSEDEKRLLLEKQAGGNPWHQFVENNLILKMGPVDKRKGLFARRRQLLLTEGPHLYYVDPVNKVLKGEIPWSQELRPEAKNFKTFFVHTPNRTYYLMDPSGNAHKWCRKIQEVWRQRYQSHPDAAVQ
# [3] = biological target: Serine-protein kinase ATM (Homo sapiens) (UniProt Q13315); test: Inhibition of human recombinant ATM at 40 nM related to control ULK1
# Chain of Serine-protein kinase ATM (Homo sapiens) (Q13315 whole entry): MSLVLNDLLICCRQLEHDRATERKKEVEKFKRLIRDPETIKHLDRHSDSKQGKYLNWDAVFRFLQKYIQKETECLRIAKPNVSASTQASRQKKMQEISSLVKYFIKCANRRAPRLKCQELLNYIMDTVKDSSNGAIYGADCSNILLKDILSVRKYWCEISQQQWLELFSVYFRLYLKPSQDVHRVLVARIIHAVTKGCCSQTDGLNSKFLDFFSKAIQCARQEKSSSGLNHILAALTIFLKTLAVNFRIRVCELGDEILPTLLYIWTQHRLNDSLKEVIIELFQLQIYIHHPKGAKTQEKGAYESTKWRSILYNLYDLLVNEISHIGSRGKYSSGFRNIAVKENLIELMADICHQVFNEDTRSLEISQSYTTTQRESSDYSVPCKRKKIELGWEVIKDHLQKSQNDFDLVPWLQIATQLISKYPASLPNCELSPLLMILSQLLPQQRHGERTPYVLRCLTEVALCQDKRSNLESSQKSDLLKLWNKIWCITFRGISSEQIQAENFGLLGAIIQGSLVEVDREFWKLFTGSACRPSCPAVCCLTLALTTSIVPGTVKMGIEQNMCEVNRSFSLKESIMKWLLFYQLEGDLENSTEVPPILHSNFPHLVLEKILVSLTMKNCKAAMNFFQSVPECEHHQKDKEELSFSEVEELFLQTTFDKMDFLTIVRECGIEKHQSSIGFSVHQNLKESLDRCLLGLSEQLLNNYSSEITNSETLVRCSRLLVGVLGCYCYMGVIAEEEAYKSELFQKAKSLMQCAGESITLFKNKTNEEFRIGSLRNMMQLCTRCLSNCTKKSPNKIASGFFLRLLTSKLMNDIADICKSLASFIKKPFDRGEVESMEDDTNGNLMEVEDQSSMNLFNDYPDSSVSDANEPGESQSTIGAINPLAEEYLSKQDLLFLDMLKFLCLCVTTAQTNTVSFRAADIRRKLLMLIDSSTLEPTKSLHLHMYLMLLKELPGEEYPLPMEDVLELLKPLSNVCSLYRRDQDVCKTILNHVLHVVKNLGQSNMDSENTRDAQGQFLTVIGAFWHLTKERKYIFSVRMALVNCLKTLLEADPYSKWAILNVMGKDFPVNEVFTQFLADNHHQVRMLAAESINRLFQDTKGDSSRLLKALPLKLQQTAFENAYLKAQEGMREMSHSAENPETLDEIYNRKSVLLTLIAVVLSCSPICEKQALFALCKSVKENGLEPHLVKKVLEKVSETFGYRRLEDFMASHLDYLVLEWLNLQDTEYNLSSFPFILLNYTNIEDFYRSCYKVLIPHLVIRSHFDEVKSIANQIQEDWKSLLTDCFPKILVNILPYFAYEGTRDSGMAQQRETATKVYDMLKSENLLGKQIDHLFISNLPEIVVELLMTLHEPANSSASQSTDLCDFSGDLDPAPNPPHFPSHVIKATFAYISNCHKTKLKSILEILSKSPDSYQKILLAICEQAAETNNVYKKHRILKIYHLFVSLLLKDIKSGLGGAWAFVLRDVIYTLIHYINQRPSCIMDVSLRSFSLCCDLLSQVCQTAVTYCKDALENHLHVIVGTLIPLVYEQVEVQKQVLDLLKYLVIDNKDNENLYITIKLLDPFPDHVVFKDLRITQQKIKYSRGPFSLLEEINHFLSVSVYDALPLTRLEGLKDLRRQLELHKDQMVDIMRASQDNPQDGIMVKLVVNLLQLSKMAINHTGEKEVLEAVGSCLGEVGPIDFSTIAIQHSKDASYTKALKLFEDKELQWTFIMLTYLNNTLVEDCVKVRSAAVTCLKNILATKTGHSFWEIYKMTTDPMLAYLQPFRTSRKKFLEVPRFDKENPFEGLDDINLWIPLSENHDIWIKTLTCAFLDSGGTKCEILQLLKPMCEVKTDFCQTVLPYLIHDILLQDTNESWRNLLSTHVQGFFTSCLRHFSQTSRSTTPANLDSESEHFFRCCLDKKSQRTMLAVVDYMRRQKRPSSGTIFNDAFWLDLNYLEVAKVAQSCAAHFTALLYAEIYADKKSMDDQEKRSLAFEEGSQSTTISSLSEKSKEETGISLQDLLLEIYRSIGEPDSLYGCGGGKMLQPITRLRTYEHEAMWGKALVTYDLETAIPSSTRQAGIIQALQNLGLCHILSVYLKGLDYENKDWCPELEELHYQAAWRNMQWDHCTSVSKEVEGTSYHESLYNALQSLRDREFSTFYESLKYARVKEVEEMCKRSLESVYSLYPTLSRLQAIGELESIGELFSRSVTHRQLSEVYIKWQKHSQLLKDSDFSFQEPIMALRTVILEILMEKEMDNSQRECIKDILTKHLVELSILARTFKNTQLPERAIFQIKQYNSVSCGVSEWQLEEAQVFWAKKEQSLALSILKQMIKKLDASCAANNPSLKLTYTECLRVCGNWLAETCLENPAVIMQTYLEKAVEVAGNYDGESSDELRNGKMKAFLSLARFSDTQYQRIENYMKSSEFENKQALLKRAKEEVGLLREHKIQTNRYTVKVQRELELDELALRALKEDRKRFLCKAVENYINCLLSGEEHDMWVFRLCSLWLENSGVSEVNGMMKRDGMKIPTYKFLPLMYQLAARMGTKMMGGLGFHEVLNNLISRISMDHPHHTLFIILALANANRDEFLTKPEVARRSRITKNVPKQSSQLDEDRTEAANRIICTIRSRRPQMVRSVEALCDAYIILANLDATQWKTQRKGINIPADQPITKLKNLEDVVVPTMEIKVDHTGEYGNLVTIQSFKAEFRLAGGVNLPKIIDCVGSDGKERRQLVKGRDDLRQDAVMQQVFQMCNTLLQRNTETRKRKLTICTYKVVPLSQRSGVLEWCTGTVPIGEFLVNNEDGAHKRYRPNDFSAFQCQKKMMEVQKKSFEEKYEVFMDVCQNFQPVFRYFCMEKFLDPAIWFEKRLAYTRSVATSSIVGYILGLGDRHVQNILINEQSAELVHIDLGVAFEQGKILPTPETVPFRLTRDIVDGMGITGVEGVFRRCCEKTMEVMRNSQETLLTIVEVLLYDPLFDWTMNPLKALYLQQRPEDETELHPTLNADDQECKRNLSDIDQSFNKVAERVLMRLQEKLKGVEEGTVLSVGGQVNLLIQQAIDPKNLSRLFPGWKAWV
# Method in brief: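 Radiometric activity assays in a panel of 327 human recombinant kinases, each run in duplicate at one inhibitor concentration. Activity remaining is expressed as percent of vehicle control, and percent inhibition is calculated as 100% minus percent activity remaining.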
# [4] = biological target: Cyclin-dependent kinase 5 (Homo sapiens) (UniProt Q00535); test: Inhibition of human recombinant CDK5 at 15 nM in presence of ATP by radiometric assay relative to control
# [5] = biological target: Bone morphogenetic protein receptor type-1B (Homo sapiens) (UniProt O00238); test: Inhibition of human recombinant BMPR1B at 15 nM related to control ULK1
# [6] = biological target: T1, Serine/threonine-protein kinase ULK1 (Homo sapiens) (UniProt O75385); test: Inhibition of human recombinant ULK1 at 15 nM in presence of ATP by radiometric assay relative to control
# T1 sequence (whole entry): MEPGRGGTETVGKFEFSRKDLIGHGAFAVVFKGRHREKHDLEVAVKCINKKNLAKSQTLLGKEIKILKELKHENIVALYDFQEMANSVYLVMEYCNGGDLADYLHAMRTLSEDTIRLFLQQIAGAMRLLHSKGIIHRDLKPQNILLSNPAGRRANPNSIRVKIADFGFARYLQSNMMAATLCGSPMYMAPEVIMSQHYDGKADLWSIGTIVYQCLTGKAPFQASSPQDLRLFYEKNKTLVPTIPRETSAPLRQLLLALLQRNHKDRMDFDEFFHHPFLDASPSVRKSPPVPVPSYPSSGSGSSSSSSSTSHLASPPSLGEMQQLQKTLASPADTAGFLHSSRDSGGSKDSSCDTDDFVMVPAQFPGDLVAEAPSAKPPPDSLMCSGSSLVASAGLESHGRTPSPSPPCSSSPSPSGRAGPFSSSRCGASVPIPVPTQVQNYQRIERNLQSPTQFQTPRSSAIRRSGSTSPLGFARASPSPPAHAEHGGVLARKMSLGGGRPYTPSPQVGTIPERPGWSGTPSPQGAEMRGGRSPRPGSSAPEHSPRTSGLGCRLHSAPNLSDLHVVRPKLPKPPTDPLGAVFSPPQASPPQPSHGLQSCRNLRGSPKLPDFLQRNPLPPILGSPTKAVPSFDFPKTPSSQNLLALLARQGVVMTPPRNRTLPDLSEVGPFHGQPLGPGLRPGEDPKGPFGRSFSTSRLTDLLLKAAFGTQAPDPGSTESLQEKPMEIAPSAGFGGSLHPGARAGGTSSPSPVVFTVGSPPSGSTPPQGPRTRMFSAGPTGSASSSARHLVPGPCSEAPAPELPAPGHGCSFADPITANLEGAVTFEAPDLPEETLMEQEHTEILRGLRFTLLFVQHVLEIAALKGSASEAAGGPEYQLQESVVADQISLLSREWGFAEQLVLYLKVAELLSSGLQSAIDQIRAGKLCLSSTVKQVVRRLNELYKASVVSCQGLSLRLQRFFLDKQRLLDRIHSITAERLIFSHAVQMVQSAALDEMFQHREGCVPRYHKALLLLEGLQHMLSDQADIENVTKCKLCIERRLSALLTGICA
# [7] = biological target: T2, Cytoplasmic tyrosine-protein kinase BMX (Homo sapiens) (UniProt P51813); test: Inhibition of human recombinant BMX at 500 nM in presence of ATP by radiometric assay relative to control
# T2 sequence (whole entry): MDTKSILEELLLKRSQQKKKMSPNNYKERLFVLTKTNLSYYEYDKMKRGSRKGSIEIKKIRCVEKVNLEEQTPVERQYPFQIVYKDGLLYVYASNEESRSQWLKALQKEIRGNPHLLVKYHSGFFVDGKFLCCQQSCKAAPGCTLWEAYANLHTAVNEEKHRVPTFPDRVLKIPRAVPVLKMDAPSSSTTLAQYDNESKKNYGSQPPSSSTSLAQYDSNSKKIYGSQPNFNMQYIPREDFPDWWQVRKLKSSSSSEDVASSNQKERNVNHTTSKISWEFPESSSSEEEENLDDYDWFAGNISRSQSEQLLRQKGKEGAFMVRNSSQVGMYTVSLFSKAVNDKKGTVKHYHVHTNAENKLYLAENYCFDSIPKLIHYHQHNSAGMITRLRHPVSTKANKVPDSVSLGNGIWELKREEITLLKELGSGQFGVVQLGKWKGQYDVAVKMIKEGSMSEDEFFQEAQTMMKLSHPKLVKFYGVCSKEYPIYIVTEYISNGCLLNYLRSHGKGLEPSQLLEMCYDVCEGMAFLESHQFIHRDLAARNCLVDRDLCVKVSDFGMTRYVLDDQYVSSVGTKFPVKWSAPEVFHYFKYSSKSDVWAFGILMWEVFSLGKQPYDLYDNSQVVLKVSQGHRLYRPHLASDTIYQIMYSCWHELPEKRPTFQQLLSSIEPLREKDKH
# Method in brief: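 Part of a radiometric in vitro activity panel of 327 recombinant human kinases. Each kinase was tested in duplicate at one inhibitor concentration. Activity remaining was expressed as a percentage of the vehicle control, and percent inhibition was taken as 100 minus that value.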
# [8] = biological target: Maternal embryonic leucine zipper kinase (Homo sapiens) (UniProt Q14680); test: Inhibition of human recombinant MELK at 500 nM related to control ULK1
# Chain of Maternal embryonic leucine zipper kinase (Homo sapiens) (Q14680 whole entry, looked up): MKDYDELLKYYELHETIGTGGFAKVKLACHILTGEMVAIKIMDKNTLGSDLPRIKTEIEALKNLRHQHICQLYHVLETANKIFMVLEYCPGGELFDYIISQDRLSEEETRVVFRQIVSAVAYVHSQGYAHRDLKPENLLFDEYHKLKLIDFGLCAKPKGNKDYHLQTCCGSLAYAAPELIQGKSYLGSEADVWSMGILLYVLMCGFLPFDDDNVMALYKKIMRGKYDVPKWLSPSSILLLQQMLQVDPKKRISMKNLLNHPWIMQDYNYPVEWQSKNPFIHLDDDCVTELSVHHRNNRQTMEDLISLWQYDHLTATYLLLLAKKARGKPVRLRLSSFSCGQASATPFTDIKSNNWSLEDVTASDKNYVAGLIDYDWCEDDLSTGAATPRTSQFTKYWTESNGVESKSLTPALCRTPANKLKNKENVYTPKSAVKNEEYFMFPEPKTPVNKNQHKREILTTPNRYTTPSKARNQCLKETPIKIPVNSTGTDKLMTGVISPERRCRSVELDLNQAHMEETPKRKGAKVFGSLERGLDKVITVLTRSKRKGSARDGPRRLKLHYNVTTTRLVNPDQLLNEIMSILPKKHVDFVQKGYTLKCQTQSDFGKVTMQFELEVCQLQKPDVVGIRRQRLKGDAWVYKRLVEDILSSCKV
# [9] = biological target: Serine/threonine-protein kinase D2 (Homo sapiens) (UniProt Q9BZL6); test: Inhibition of human recombinant PKD2 at 500 nM related to control ULK1
# Chain of Serine/threonine-protein kinase D2 (Homo sapiens) (Q9BZL6 whole entry, looked up): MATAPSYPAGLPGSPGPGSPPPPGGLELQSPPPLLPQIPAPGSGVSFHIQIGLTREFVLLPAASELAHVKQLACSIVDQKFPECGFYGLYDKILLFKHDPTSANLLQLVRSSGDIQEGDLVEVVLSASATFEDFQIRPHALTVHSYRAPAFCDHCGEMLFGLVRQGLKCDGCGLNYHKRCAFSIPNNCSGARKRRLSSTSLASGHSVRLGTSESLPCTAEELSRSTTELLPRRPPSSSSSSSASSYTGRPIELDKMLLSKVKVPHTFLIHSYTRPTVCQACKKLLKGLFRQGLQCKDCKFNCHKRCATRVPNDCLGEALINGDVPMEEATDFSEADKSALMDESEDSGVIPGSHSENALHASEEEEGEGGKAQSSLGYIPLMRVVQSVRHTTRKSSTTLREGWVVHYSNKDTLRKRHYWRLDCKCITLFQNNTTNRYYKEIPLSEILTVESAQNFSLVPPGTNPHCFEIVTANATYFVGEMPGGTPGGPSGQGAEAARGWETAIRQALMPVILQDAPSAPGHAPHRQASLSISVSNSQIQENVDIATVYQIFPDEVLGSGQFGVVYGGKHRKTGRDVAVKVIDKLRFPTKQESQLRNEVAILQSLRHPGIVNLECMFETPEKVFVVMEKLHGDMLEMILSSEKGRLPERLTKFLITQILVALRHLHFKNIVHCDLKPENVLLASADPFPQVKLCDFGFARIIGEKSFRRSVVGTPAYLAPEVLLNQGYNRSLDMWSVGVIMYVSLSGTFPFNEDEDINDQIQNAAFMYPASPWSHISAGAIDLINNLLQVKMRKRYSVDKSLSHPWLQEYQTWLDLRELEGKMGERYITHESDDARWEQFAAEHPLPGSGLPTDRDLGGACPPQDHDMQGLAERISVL
structure (smiles),measurement,setting,value
O=C(N[C@@H](C1CC1)C(F)(F)F)c1cc(-c2cnn3cc(-c4ccc(F)cc4)cnc23)cs1,fold change (FC),[1],0.05
same,inhibition,[2],0%
same,fold change (FC),[3],0.07
CC(C)[C@H](NC(=O)c1cc(-c2cnn3cc(-c4ccc(OCCN5CCCCC5)cc4)cnc23)cs1)C(F)(F)F,inhibition,[4],23%
same,fold change (FC),[5],0.27
same,inhibition,[6],88%
CNC(=O)c1ccccc1Oc1nc(Nc2cc(OC)c(OC)c(OC)c2)ncc1Br,inhibition,[7],16%
same,fold change (FC),[8],0
same,fold change (FC),[9],0.16
